Measurements taken from ChEMBL document CHEMBL2203264, “Optimization of imidazo[4,5-b]pyridine-based kinase inhibitors: identification of a dual FLT3/Aurora kinase inhibitor as an orally bioavailable preclinical development candidate for the treatment of acute myeloid leukemia” (J Med Chem, 2012).
Activity calls are given as the source filed them. No cut-off for these calls is given here.

Legend:
[1] = target: Proto-oncogene tyrosine-protein kinase receptor Ret (Homo sapiens) (UniProt P07949); assay: Inhibition of RET at 1 uM
Chain of Proto-oncogene tyrosine-protein kinase receptor Ret (Homo sapiens) (P07949 whole entry): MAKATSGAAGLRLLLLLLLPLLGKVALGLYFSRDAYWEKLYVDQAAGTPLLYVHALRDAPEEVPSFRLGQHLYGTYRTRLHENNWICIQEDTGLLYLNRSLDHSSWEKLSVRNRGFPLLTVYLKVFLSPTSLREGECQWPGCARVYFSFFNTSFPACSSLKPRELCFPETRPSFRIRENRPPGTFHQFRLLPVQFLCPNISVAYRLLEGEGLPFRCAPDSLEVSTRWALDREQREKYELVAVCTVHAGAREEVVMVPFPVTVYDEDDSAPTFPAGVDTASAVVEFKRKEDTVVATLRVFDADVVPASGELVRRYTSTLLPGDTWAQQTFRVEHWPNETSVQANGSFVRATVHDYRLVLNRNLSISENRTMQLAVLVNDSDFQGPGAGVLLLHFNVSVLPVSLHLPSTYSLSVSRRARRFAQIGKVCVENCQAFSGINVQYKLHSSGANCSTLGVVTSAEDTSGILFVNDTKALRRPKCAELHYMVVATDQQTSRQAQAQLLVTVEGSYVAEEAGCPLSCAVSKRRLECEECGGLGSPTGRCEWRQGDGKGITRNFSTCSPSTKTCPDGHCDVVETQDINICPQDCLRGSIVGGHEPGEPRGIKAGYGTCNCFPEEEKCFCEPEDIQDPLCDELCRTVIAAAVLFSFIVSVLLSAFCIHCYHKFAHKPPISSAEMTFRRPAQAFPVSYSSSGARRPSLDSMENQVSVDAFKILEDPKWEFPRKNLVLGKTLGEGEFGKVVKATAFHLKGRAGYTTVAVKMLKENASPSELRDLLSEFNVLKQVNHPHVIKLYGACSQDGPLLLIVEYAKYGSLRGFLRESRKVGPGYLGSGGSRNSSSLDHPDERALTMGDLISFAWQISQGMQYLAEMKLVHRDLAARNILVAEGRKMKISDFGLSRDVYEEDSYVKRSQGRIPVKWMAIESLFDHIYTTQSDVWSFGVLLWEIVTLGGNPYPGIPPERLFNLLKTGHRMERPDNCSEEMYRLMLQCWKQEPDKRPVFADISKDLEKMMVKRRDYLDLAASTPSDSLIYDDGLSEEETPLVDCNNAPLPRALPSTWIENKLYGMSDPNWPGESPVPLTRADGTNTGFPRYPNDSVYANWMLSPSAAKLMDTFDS
How it was run: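 KINOMEScan competition-binding panel of 442 kinases (386 nonmutant) tested at 1 μM. Binding is read as percent of control ligand competition; <10% of control counts as a hit for the S(10) score.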

Mus musculus [2] = assay: Inhibition of Stat5 phosphorylation at Y694 in tumor of human MV4-11 cells xenografted CrTacNCr-Fox1(nu) athymic mouse at 50 to 100 mg/kg, po bid for 4 days measured after 2 hrs post final dose; format: functional, organism-based
How it was run: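 MV4-11 xenograft-bearing athymic mice dosed orally at 50 or 100 mg/kg twice daily for 4 days, starting 17 days after implantation. Tumors harvested 2 h after the final dose. Western blotting for phospho-histone H3 (S10) and phospho-Stat5 (Y694), with total histone H3, total Stat5 and GAPDH as loading controls.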

MV4-11 [3] = assay: Antitumor activity against human MV4-11 cells xenografted in CrTacNCr-Fox1(nu) athymic mouse assessed as reduction in tumor relapse at 50 to 100 mg/kg, po bid administered 10 days post implantation daily for 7 days measured after 60 days; format: functional; set-up: scale not given: the % may be the effect or the level left; conditions: dose mg/kg 50-100
How it was run: (§1)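 Female adult CrTacNcr-Fox1(nu) athymic mice, s.c. 10^7 FLT3-ITD-positive MV4-11 cells; treatment began at 10 days (mean tumor volume at least 100 mm^3). Oral 50 or 100 mg/kg in 10% DMSO, 20% PEG 400, 5% Tween 80, 65% water, or vehicle alone; n = 5 per group. Dosed twice daily for 7 days, then once daily for 4 days; study ended day 60.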

MV4-11 [4] = assay: Antitumor activity against human MV4-11 cells xenografted in CrTacNCr-Fox1(nu) athymic mouse assessed as tumor growth inhibition at 50 mg/kg, po bid administered 10 days post implantation daily for 7 days measured after 11 days; format: functional; set-up: scale not given: the % may be the effect or the level left; how it was run: as §1
Mus musculus [5] = assay: Toxicity in CrTacNCr-Fox1(nu) athymic mouse assessed as adverse condition at 50 to 100 mg/kg, po administered 10 days post implantation daily for 7 days; format: organism-based; set-up: dose 50-100 mg/kg, route oral; conditions: in vivo
Mus musculus [6] = assay: Toxicity in CrTacNCr-Fox1(nu) athymic mouse assessed as body weight loss at 50 to 100 mg/kg, po administered 10 days post implantation daily for 7 days; format: organism-based; set-up: dose 50-100 mg/kg, route oral; conditions: in vivo
MV4-11 [7] = assay: Antitumor activity against human MV4-11 cells xenografted in po dosed CrTacNCr-Fox1(nu) athymic mouse assessed as tumor growth inhibition administered 10 days post implantation twice daily for 7 days; format: functional, organism-based
How it was run: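 Female adult athymic nude mice implanted subcutaneously with 10^7 FLT3-ITD-positive MV4-11 cells; treatment started 10 days after implantation, once mean tumor volume was at least 100 mm^3. Oral dosing at 50 or 100 mg/kg (n = 5 per group), twice daily for 7 days, then once daily for a further 4 days. Vehicle: 10% DMSO, 20% PEG 400, 5% Tween 80, 65% water. Tumor volume followed to day 60.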

[8] = AUC (infinity) in Sprague-Dawley rat at 5 mg/kg, iv; format: ADME, organism-based; set-up: time infinity, dose 5 mg/kg, route intravenous; conditions: plasma
How it was run: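 Female Sprague–Dawley rats dosed iv at 5 mg/kg in 10% DMSO, 5% Tween 20, 85% saline, 0.3% 1 M HCl. Serial tail-vein bleeds at 15, 30 min and 2, 4, 6, 24 h. Plasma was methanol-precipitated with olomoucine internal standard, then analysed by LC–MS (positive ESI MRM).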

[9] = Lipophilicity, log D of the compound; format: physicochemical; conditions: octanol/water
[10] = Clearance in Sprague-Dawley rat at 5 mg/kg, iv; format: ADME, organism-based; set-up: dose 5 mg/kg, route intravenous; conditions: in vivo
How it was run: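 Female Sprague–Dawley rats given 5 mg/kg iv in 10% DMSO, 5% Tween 20, 85% saline, 0.3% 1 M HCl. Serial tail vein bleeds at 15 and 30 min and 2, 4, 6, 24 h; plasma protein-precipitated with methanol with olomoucine internal standard; drug quantified by LC–MS (positive ESI MRM). Clearance given as L/h and mL/min/kg.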

[11] = Oral bioavailability in Balb/C mouse at 5 mg/kg; format: ADME, organism-based; conditions: in vivo
How it was run: (§2)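 Female Balb/C mice given 5 mg/kg po or iv in 10% DMSO, 5% Tween 20 in saline. Killed at 5, 15, 30 min and 1, 2, 4, 6, 24 h; plasma from cardiac blood. Methanol protein precipitation with olomoucine internal standard, then LC-MS (reverse-phase C18, positive ESI MRM).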

Mus musculus [12] = assay: Volume of distribution in Balb/C mouse at 5 mg/kg, iv and 5 mg/kg, po; format: ADME, organism-based; conditions: in vivo; how it was run: as §2
[13] = AUC (infinity) in Balb/C mouse at 5 mg/kg, iv; format: ADME, organism-based; set-up: time infinity, dose 5 mg/kg, route intravenous; conditions: plasma
How it was run: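 Female Balb/C mice dosed iv at 5 mg/kg in 10% DMSO, 5% Tween 20 in saline. Mice killed at 5, 15, 30 min and 1, 2, 4, 6, 24 h. Plasma from cardiac blood was methanol-precipitated with olomoucine internal standard, then analysed by LC–MS (positive ESI MRM).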

[14] = Clearance in Balb/C mouse at 5 mg/kg, iv; format: ADME, organism-based; set-up: dose 5 mg/kg, route intravenous; conditions: in vivo
How it was run: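 Female Balb/C mice given a single 5 mg kg^-1 iv dose in 10% DMSO, 5% Tween 20 in saline. Mice sacrificed at 5, 15, 30 min and 1, 2, 4, 6, 24 h. Plasma from cardiac blood, methanol protein precipitation with olomoucine internal standard, LC–MS (positive ESI MRM). Clearance given in L/h.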

[15] = Half life in Balb/C mouse at 5 mg/kg, iv; format: ADME, organism-based; set-up: dose 5 mg/kg, route intravenous; conditions: in vivo; how it was run: as §2
Plasma = assay: Plasma protein binding in mouse; format: ADME, cell-free
Caco-2 = assay: Permeability across human Caco2 cells; format: ADME, cell-based
Cytochrome P450 3A4 = Cytochrome P450 3A4 (Homo sapiens, UniProt P08684); assay: Inhibition of human liver microsome CYP3A4 by LC-MS-MS analysis; format: ADME
Chain of Cytochrome P450 3A4 (P08684 whole entry): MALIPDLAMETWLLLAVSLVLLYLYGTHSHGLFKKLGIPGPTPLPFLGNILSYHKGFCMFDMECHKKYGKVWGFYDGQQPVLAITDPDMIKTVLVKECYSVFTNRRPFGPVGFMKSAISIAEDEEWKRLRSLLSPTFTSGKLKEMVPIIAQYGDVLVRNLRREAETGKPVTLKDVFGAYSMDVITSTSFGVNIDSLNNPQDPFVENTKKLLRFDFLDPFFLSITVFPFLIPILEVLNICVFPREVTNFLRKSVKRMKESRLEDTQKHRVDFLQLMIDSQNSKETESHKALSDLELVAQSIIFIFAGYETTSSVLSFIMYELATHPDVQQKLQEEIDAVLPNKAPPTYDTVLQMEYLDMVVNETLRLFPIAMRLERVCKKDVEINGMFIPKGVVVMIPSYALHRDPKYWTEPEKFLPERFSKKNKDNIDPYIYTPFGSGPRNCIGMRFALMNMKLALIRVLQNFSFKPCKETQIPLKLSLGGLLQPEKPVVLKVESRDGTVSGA
How it was run: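 Pooled human liver microsomes (50 donors) at 0.5 mg/mL protein, 10 min incubation; metabolite detected by LC-MS/MS with positive ESI.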

[16] = target: Voltage-gated inwardly rectifying potassium channel KCNH2 (Homo sapiens, UniProt Q12809); assay: Inhibition of human ERG by whole-cell voltage clamping
Chain of Voltage-gated inwardly rectifying potassium channel KCNH2 (Q12809 whole entry): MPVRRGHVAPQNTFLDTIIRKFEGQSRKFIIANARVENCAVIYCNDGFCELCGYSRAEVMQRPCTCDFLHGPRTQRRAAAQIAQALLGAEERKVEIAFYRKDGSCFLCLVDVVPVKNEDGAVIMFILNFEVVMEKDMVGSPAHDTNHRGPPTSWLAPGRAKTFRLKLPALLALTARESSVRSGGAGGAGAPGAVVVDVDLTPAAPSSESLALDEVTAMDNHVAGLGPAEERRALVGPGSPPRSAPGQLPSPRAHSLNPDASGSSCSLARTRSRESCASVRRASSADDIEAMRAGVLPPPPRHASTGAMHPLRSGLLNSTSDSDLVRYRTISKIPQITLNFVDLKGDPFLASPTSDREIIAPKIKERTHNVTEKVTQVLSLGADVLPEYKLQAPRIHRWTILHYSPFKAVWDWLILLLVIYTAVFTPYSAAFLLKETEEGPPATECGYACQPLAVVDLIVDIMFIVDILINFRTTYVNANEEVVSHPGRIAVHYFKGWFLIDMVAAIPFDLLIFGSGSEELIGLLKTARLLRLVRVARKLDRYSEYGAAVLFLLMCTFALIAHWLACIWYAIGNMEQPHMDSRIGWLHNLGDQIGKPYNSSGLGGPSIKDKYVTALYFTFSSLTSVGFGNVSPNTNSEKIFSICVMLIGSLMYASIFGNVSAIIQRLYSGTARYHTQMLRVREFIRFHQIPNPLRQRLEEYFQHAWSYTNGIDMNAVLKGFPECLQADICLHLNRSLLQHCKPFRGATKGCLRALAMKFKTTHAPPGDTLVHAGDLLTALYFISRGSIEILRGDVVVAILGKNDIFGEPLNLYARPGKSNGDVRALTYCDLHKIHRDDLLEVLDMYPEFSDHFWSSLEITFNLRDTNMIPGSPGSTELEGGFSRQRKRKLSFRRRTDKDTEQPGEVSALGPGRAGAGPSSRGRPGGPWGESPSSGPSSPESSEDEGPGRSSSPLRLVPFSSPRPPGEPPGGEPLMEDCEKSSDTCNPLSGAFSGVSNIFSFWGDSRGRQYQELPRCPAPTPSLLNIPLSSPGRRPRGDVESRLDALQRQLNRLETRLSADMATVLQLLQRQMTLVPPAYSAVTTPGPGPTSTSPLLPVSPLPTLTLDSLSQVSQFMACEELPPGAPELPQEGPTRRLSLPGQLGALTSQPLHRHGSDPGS
How it was run: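 hERG tail current measured by whole-cell voltage clamp (Cyprotex) to obtain an IC50. Single-point screens were a separate high-throughput cell-based electrophysiology assay at 10 μM, with 0.3% DMSO vehicle and 1 μM cisapride as controls.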

[17] = Metabolic stability in human liver microsomes assessed as parent compound metabolism after 30 mins by LC-MS analysis; format: ADME, Microsome; conditions: read-out: Drug metabolism
How it was run: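 Test compound at 10 μM with pooled mixed-gender human liver microsomes (1 mg/mL protein), NADPH 1 mM, UDPGA 2.5 mM and MgCl2 3 mM in 10 mM PBS at 37 °C for 0 and 30 min. Controls omit NADPH/UDPGA. Compound remaining measured by LC–MS; reported as percent of parent metabolized at 30 min.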

[18] = Half life in Sprague-Dawley rat at 5 mg/kg, iv; format: ADME, organism-based; set-up: dose 5 mg/kg, route intravenous; conditions: in vivo
How it was run: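 Female Sprague-Dawley rats, 5 mg/kg. Oral vehicle 10% DMSO, 5% Tween 80, 20% PEG400 in water; iv vehicle 10% DMSO, 5% Tween 20, 85% saline, 0.3% 1 M HCl. Serial tail-vein plasma at 15, 30 min and 2, 4, 6, 24 h. Methanol precipitation with olomoucine internal standard, then LC-MS (C18 BEH, positive ESI MRM).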

SMILES: Cc1nn(C)cc1-c1nc2c(N3CCN(Cc4ccc(Cl)cc4)CC3)c(Cl)cnc2[nH]1 [MOBINITINIB]
- inhibition [1]: 1.8%
- inhibition (Mus musculus [2]): Active
- Activity (MV4-11 [3]): 60%
- Activity (MV4-11 [4]): 42%
- Activity (Mus musculus [5]): Non-toxic
- Activity (Mus musculus [6]): Non-toxic
- TGI (MV4-11 [7]): Dose-dependent effect
- AUC(0-inf) [8]: 39.9 µM·h
- logD [9]: 3.84
- clearance [10]: 0.95 mL/min
- bioavailability [11]: 100%
- Vd (Mus musculus [12]): 3.3 L/kg
- AUC(0-inf) [13]: 3.75 µM·h
- clearance [14]: 0.967 mL/min
- half-life [15]: 0.84 h
- PPB (Plasma): 97.3%
- permeability (Caco-2): 18.6 ×10⁻⁶ cm/s
- IC50 (Cytochrome P450 3A4): > 10 µM
- IC50 [16]: > 25 µM
- metabolised at 0.5 h [17]: 10%
- half-life [18]: 4.62 h
